The target in assay [1] is Somatostatin receptor type 2 (Sus scrofa). The assay can be described thus: Inhibitory concentration towards binding of sst2 receptor using [125I]somatostatin as radioligand in Neuro2A cells.
Assay [2] has as its target Somatostatin receptor type 2 (Homo sapiens, UniProt P30874). The experiment in a line: Antagonistic activity towards sst2 receptor in GH4C1 cells a concentration of 1-2 x 10e6/mL incubated for 20 minutes. Type of assay: functional, cell-based, GH4-C1. In short, it runs like this: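 GH4C1 pituitary cells (1–2×10⁶/mL) exposed to compound dose-titrations with 100 nM VIP plus 10 nM somatostatin 14, 20 min at 37 °C. cAMP content read against cAMP standards in adenylyl cyclase activation plates. Antagonism scored as a cAMP rise over VIP+somatostatin control wells. Values from single experiments or means of 2–4 replicate experiments.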

Where a SMILES comes first, the peptide text is derived from it. [ ]: non-standard residue; d: D form. The star is where a group is joined. Phe(3-F) = N[C@@H](Cc1cccc(F)c1)C(=O)O; Tos = Cc1ccc(S(=O)(=O)*)cc1

For nine compounds, IC50 results are on record in ChEMBL document CHEMBL1133812, “Small molecule somatostatin receptor subtype-2 antagonists” (Bioorg Med Chem Lett, 2001).

Sequence of Somatostatin receptor type 2 (P30874 whole entry): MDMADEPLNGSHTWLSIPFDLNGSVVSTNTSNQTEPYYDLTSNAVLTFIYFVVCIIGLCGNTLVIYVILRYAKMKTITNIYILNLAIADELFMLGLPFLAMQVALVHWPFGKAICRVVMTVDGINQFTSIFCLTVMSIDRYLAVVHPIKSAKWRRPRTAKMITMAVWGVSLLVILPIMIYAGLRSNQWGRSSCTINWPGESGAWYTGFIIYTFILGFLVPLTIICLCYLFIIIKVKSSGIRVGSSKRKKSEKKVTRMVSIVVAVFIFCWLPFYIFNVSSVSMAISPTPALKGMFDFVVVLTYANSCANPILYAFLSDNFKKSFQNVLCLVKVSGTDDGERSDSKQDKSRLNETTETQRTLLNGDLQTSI

As usually defined, the IC50 is the concentration that gives 50% inhibition. For the compound `CC(C)(C)OC(=O)[C@H](CCCCN)NC(=O)[C@H](Cc1c[nH]c2ccccc12)NC(=O)c1ccc(-c2ccccc2)cc1`, the IC50 in assay [1] amounted to 0.085 µM; in assay [2] it was 1.2 µM.
As for `CC(C)(C)OC(=O)[C@H](CCCCN)NC(=O)[C@@H](Cc1c[nH]c2ccccc12)NC(=O)N1CCN(S(=O)(=O)c2ccccc2)CC1`, the 50% inhibitory concentration (IC50) in assay [1] came out at 0.0029 µM; in assay [2] it was 0.029 µM.
Regarding `CC(C)(C)OC(=O)[C@H](CCCCN)NC(=O)[C@@H](Cc1c[nH]c2ccccc12)NC(=O)C1CCN(S(=O)(=O)c2ccccc2)CC1`, the IC50 in assay [1] amounted to 0.0032 µM; in assay [2], 0.12 µM.
On to `CC(C)(C)C1N[C@H](C(=O)NC(Cc2cccc3ccccc23)C(N)=O)CSSC[C@@H](NC(=O)C(N)Cc2cccc(F)c2)C(=O)NC(Cc2cccnc2)C(=O)N[C@@H](Cc2c[nH]c3ccccc23)C(=O)N[C@@H](CCCCN)C1=O` (stereo partly drawn), for which the values for the IC50 in assay [1] (neuro2a) and in assay [2] (gh4-c1) were 0.0041 µM and 0.27 µM, respectively.
Regarding `Cc1ccc(S(=O)(=O)N2CCN(C(=O)N[C@H](Cc3c[nH]c4ccccc34)C(=O)N[C@@H](CCCCN)C(=O)OC(C)(C)C)CC2)cc1`, the IC50 in assay [1] amounted to 0.0092 µM; in assay [2], 7.7 µM.
As to `CC(C)(C)OC(=O)[C@H](CCCCN)NC(=O)[C@@H](Cc1c[nH]c2ccccc12)NC(=O)N1CCN(C(=O)c2ccccc2)CC1`, the figures for the IC50 in assay [1] and in assay [2] were 0.0069 µM and 1.6 µM, respectively.
The corresponding values for `CC(C)(C)OC(=O)[C@H](CCCCN)NC(=O)[C@@H](Cc1c[nH]c2ccccc12)NC(=O)N1CCC(n2c(=O)[nH]c3ccccc32)CC1` are 0.00026 µM and 0.0065 µM.
For `Cc1ccc(C(=O)N2CCN(C(=O)N[C@H](Cc3c[nH]c4ccccc34)C(=O)N[C@@H](CCCCN)C(=O)OC(C)(C)C)CC2)cc1`, in that order: 0.0044 µM and 0.067 µM.
For `COC(=O)[C@H](CCCN=C(N)N)NC(=O)[C@H](Cc1cccc(F)c1)NS(=O)(=O)c1ccc(C)cc1` (Tos-[Phe(3-F)]-Arg-OMe), in that order: above 2 µM and 6.5 µM.
